Data on 11 compounds can be found in ChEMBL document CHEMBL1156229, “Pharmacophore development and application toward the identification of novel, small-molecule autotaxin inhibitors” (J Med Chem, 2010).

The target in assay [1] is T1, Autotaxin (Homo sapiens, UniProt Q13822). Kind of assay: Inhibition of human recombinant C-terminal FLAG-tagged autotaxin expressed in baculovirus-infected Sf9 cells assessed as FS-3 hydrolysis at 10 uM relative to control. Put shortly: (§1)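 Single-dose screen: inhibitor 10 μM final, purified recombinant human ATX 8.3 nM, FS-3 1 μM, fatty acid free BSA 30 μM in Tris pH 8 buffer (1 mM MgCl2, 1 mM CaCl2, 3 mM KCl, 140 mM NaCl), 37 °C. Fluorescence (ex 485/em 538) read every 2 min; percent activity vs vehicle after no-ATX subtraction at 1 h; mean ± SD of three wells.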

For assay [2], the target named is T1, Autotaxin. Kind of assay: Inhibition of human recombinant C-terminal FLAG-tagged autotaxin expressed in baculovirus-infected Sf9 cells using lysophosphatidylcholine as substrate assessed as choline release by Amplex red reagent assay. The procedure, abridged: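 LPC 16:0 100 μM with purified human ATX 8.3 nM and inhibitor 10 μM final, 30 μM fatty acid free BSA, 50 mM Tris/5 mM CaCl2 pH 7.4, 37 °C. Choline detected by choline oxidase 0.1 U/mL, HRP 1 U/mL, Amplex Red 10 μM; fluorescence ex 560/em 590 every 2 min, percent of vehicle at 1 h after no-ATX subtraction; mean ± SD of three wells.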

Assay [3] addresses T1, Autotaxin. Kind of assay: Inhibition of autotaxin at 10 uM. Put shortly: as §1
Assay [4] deals with T1, Autotaxin. Kind of assay: Inhibition of human recombinant C-terminal FLAG-tagged autotaxin expressed in baculovirus-infected Sf9 cells assessed as FS-3 hydrolysis at 30 uM; values are per cent of control.
In assay [5] the target is T1, Autotaxin. Kind of assay: Noncompetitive inhibition of human recombinant C-terminal FLAG-tagged autotaxin expressed in baculovirus-infected Sf9 cells assessed as FS-3 hydrolysis by Michaelis-Menten method.
Assay [6] addresses T1, Autotaxin. Kind of assay: Inhibition of human recombinant C-terminal FLAG-tagged autotaxin expressed in baculovirus-infected Sf9 cells assessed as FS-3 hydrolysis at 0.003 uM; values are per cent of control.
Assay [7] concerns the target T1, Autotaxin. Kind of assay: Inhibition of human recombinant C-terminal FLAG-tagged autotaxin expressed in baculovirus-infected Sf9 cells assessed as FS-3 hydrolysis at 0.1 uM; values are per cent of control.
Assay [8] addresses T2, Glycerophosphocholine cholinephosphodiesterase ENPP6 (Homo sapiens) (UniProt Q6UWR7).
T2 sequence (whole entry): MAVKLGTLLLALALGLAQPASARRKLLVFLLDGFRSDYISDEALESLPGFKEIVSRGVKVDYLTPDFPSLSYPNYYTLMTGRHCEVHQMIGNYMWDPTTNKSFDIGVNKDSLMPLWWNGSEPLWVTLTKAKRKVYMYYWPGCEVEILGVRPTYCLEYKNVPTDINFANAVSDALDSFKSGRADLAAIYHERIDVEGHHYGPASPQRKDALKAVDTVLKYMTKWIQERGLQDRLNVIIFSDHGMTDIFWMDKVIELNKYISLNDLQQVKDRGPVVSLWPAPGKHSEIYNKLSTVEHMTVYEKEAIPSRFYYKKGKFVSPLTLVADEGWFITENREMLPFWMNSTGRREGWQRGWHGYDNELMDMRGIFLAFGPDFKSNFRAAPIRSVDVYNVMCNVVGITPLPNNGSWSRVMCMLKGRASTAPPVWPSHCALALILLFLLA
Kind of assay: Inhibition of human recombinant C-terminal FLAG-tagged NPP6 expressed in baculovirus-infected Sf9 cells assessed as pNPPC hydrolysis at 10 uM relative to control. The procedure, abridged:
(§2)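 Purified Sf9-expressed FLAG-tagged enzyme 8.3 nM with inhibitor 10 μM final. NPP6: pNPPC 10 μM in 100 mM Tris-HCl, 500 mM NaCl, 0.05% Triton X-100, pH 9. NPP7: pNPPC 500 μM in 50 mM Tris HCl, 150 mM NaCl, 10 mM sodium taurocholate, pH 8. 37 °C, A405 every 2 min; percent activity vs vehicle at 1 h after no-enzyme subtraction; three wells.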

For assay [9], the target named is T1, Autotaxin. Kind of assay: Inhibition of human recombinant C-terminal FLAG-tagged autotaxin expressed in baculovirus-infected Sf9 cells assessed as FS-3 hydrolysis at 0.03 uM; values are per cent of control.
For assay [10], the target named is T1, Autotaxin. Kind of assay: Inhibition of human recombinant C-terminal FLAG-tagged autotaxin expressed in baculovirus-infected Sf9 cells assessed as FS-3 hydrolysis at 0.01 uM; values are per cent of control.
Assay [11] concerns the target T1, Autotaxin. Kind of assay: Inhibition of human recombinant C-terminal FLAG-tagged autotaxin expressed in baculovirus-infected Sf9 cells assessed as FS-3 hydrolysis at 3 uM; values are per cent of control.
Assay [12] has as its target T1, Autotaxin. Kind of assay: Inhibition of human recombinant C-terminal FLAG-tagged autotaxin expressed in baculovirus-infected Sf9 cells assessed as FS-3 hydrolysis. The procedure, abridged:
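Dose response: final inhibitor 30, 10, 3, 1, 0.3, 0.1, 0.03 μM, plus 0.01 and 0.003 μM for some compounds; purified human ATX 8.3 nM, 1 μM FS-3, 30 μM fatty acid free BSA, Tris pH 8 buffer, 37 °C. Fluorescence ex 485/em 538 every 2 min; percent activity vs vehicle at 1 h after no-ATX background subtraction; mean of three wells.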

The target in assay [13] is T1, Autotaxin. Kind of assay: Inhibition of human recombinant C-terminal FLAG-tagged autotaxin expressed in baculovirus-infected Sf9 cells assessed as FS-3 hydrolysis at 1 uM; values are per cent of control.
Assay [14] has as its target T3, Ectonucleotide pyrophosphatase/phosphodiesterase family member 7 (Homo sapiens) (UniProt Q6UWV6).
T3 sequence (whole entry): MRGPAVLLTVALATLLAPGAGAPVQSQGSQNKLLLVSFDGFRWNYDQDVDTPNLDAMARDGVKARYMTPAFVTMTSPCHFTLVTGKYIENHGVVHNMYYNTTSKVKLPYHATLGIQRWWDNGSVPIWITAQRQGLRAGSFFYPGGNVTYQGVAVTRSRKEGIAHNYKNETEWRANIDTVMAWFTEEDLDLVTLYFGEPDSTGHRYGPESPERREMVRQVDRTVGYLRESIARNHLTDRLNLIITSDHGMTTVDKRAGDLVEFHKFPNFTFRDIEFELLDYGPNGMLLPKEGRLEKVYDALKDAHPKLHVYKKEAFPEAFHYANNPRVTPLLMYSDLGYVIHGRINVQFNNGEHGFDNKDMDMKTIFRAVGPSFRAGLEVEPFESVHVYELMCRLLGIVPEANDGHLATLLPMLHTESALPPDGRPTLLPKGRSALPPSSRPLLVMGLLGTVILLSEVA
Kind of assay: Inhibition of human recombinant C-terminal FLAG-tagged NPP7 expressed in baculovirus-infected Sf9 cells assessed as pNPPC hydrolysis at 10 uM relative to control. Put shortly: as §2

The target in assay [15] is T1, Autotaxin. Kind of assay: Inhibition of human recombinant C-terminal FLAG-tagged autotaxin expressed in baculovirus-infected Sf9 cells assessed as FS-3 hydrolysis at 0.3 uM; values are per cent of control.
Assay [16] addresses T1, Autotaxin. Kind of assay: Inhibition of human recombinant C-terminal FLAG-tagged autotaxin expressed in baculovirus-infected Sf9 cells assessed as FS-3 hydrolysis at 10 uM; values are per cent of control.
The target in assay [17] is T1, Autotaxin. Kind of assay: Competitive inhibition of human recombinant C-terminal FLAG-tagged autotaxin expressed in baculovirus-infected Sf9 cells assessed as FS-3 hydrolysis by Michaelis-Menten method.

The inhibition is the relative decrease from the control value, in per cent. A word on the residual activity: it is the activity still measured, relative to the control. The Ki is a measure of affinity in units of concentration, obtained from inhibition or displacement. As usually defined, the IC50 is the concentration at which inhibition is half-maximal.

Calls of active or inactive are those of the source. The rule behind the calls is not given here.

Turning to `CC1=NN(c2ccc(/C=C/c3ccc(NC(=O)Nc4ccc(/C=C/c5ccc(N6N=C(C)C(/N=N/c7ccccc7C(=O)O)C6=O)cc5S(=O)(=O)O)c(S(=O)(=O)O)c4)cc3S(=O)(=O)O)c(S(=O)(=O)O)c2)C(=O)C1/N=N/c1ccccc1C(=O)O` (stereo not given), the inhibition on Autotaxin [1] is 13%. In addition, the inhibition result at Autotaxin [2] is “Active”.
For the compound `O=[As](O)(O)c1ccc(Cc2ccc([As](=O)(O)O)cc2)cc1`, the inhibition against Autotaxin [3] was determined as 98%.
Take `Nc1c(/N=N/c2ccc(-c3ccc(/N=N/c4cc(S(=O)(=O)O)c5ccccc5c4N)cc3)cc2)cc(S(=O)(=O)O)c2ccccc12` [CONGO RED]: the residual activity on Autotaxin [4] amounted to 5.29%; at Autotaxin [6], 99.9%; on Autotaxin [7] it was 91.2%; at Autotaxin [9], 94.6%; at Autotaxin [10], 99.8%; at Autotaxin [11] it was 36.7%. For the same compound, the residual activity was 54.9% at Autotaxin [13], 77.3% on Autotaxin [15] and 14.6% on Autotaxin [16]. Moreover, the inhibition constant Ki on Autotaxin [5] was found to be 1890 nM. Further, the figures for the inhibition (in [8]; at Autotaxin [1]; in [14]) were -3%, 82% and 2%, respectively. For the same compound, the concentration for half-maximal inhibition (IC50) on Autotaxin [12] was found to be 1310 nM.
`Nc1ccc(C(=O)Nc2ccc(C(=O)Nc3ccc4c(O)cc(S(=O)(=O)O)cc4c3)cc2)cc1`: the inhibition at Autotaxin [1] was 40%. In addition, the inhibition entry at Autotaxin [2] was “Active”.
On the same counts, the results for `O=C(Nc1ccc(C(=O)Nc2cc(S(=O)(=O)O)cc3cccc(S(=O)(=O)O)c23)cc1)Nc1ccc(C(=O)Nc2cc(S(=O)(=O)O)cc3cccc(S(=O)(=O)O)c23)cc1` are -5% and “Active”.
Regarding `COc1c(C=O)c(O)cc2c1C(=O)c1ccccc1C2=O`, the inhibition against Autotaxin [3] came out at 70%.
On to `O=S(=O)(O)c1cc(O)c2ccc(Nc3ccc4c(O)cc(S(=O)(=O)O)cc4c3)cc2c1`, for which, at Autotaxin [1], the inhibition was 11%. Moreover, the inhibition result at Autotaxin [2] was “Active”.
As to `Cc1cc(-c2ccc(/N=N/c3ccc4c(S(=O)(=O)O)cc(S(=O)(=O)O)c(N)c4c3O)c(C)c2)ccc1/N=N/c1ccc2c(S(=O)(=O)O)cc(S(=O)(=O)O)c(N)c2c1O` [EVANS BLUE], the residual activity at Autotaxin [4] was 13.3%; at Autotaxin [6], 95.8%; at Autotaxin [7], 82.3%; on Autotaxin [9] it was 89.6%; on Autotaxin [10], 96%; at Autotaxin [11], 35.8%. The residual activity is 47.9% on Autotaxin [13], 60.9% on Autotaxin [15] and 26.2% on Autotaxin [16]. Besides, the values for the inhibition (in assay [8]; at Autotaxin [1]; in [14]) were -2%, 64% and -2%, respectively. Further, the IC50 at Autotaxin [12] came to 922 nM. Further, on Autotaxin [17], the inhibition constant Ki was 824 nM.
On to `CCn1cc(C(=O)O)c(=O)c2cnc(N3CCN(C(=S)Nc4cc(Cl)cc(Cl)c4)CC3)nc21`, for which, on Autotaxin [3], the inhibition was found to be 100%.
Regarding `COc1cc(-c2ccc(/N=N/c3c(S(=O)(=O)O)cc4cc(S(=O)(=O)O)cc(N)c4c3O)c(OC)c2)ccc1/N=N/c1c(S(=O)(=O)O)cc2cc(S(=O)(=O)O)cc(N)c2c1O`, the residual activity on Autotaxin [4] came out at 2.68%; at Autotaxin [6], 97.5%; on Autotaxin [7], 72%; at Autotaxin [9], 86.2%; on Autotaxin [10], 93.9%; at Autotaxin [11], 14.1%. In addition, the residual activity on Autotaxin [13] is 26%; on Autotaxin [15], 52.9%; on Autotaxin [16], 6%. In addition, the results for the inhibition (in assay [8]; at Autotaxin [1]; in assay [14]) were -3%, 93% and -1%, respectively. Moreover, the IC50 at Autotaxin [12] is 372 nM. For the same compound, at Autotaxin [17], the Ki stood at 271 nM.
Consider `O=S(=O)(O)c1ccc(-c2c3nc(c(-c4ccc(S(=O)(=O)O)cc4)c4ccc([nH]4)c(-c4ccc(S(=O)(=O)O)cc4)c4ccc([nH]4)c(-c4ccc(S(=O)(=O)O)cc4)c4nc2C=C4)C=C3)cc1` [TETRAPHENYLPORPHINE TETRASULFONIC ACID], for which the inhibition on Autotaxin [1] came out at 61%. Moreover, at Autotaxin [12] (sf9), the IC50 worked out at 7800 nM.
